Several values for one entry are separate records, joined by “and”; a condition that tells them apart may be missing. Identical values can stand only once. Like-named read-outs stand apart in the source and are kept apart here.
Experiments:
PSMA = PSMA (Homo sapiens, UniProt Q04609); assay: PSMA inhibitory activity, fluorescence-based Amplex red glutamic acid; assay type: biochemical; conditions: for Ki: LNCaP cell lysates, 4 µM NAAG, Cheng-Prusoff conversion
Method in brief: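 LNCaP cell lysate was incubated with the test compound and NAAG substrate for 120 min. Glutamate released by NAAG hydrolysis was detected by a further 60 min incubation with Amplex red glutamic acid working solution, then fluorescence was read at excitation 490 nm and emission 642 nm. IC50 was taken from semilog inhibition curves and converted to Ki by Cheng-Prusoff. Assays were run in triplicate.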

[1] = system: PSMA+ PC3 PIP and PSMA– PC3 flu xenografts; assay type: in vivo, mice; conditions: for PIP:blood ratio / PIP:flu ratio / PIP:kidney ratio / PIP:muscle ratio / biodistribution, PC-3 PIP tumor / biodistribution, PC-3 flu tumor / biodistribution, bladder / biodistribution, blood / biodistribution, bone / biodistribution, fat / biodistribution, heart / biodistribution, kidney / biodistribution, large intestine / biodistribution, liver / biodistribution, lung / biodistribution, muscle / biodistribution, pancreas / biodistribution, small intestine / biodistribution, spleen / biodistribution, stomach: tumor bearing mice
[2] = system: PSMA+ PC3 PIP and PSMA– PC3 flu tumor xenografts; assay: Small animal PET or PET/CT imaging of tumor bearing mice; assay type: in vivo

Chain of PSMA (Q04609 whole entry): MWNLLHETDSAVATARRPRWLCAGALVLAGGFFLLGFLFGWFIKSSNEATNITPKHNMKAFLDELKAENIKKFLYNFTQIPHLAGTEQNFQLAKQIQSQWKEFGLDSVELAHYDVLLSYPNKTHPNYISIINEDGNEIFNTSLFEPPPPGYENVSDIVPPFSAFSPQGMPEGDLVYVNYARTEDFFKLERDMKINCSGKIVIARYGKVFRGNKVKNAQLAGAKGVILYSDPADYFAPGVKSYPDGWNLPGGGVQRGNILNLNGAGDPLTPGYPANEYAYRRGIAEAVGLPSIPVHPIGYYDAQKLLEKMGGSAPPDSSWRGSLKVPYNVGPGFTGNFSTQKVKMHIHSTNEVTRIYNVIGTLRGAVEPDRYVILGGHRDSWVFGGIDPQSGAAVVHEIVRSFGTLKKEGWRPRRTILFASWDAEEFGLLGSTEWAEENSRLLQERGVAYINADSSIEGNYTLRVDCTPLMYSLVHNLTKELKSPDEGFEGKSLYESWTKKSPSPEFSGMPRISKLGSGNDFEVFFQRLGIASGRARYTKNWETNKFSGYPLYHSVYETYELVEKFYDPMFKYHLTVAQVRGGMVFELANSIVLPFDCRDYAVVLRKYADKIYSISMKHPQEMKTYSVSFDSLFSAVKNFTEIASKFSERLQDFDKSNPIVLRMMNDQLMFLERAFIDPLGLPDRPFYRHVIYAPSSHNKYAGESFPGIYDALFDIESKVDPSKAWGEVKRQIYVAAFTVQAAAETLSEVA

Which results are given for O=C(O)CC[C@H](OC(=O)N[C@@H](CCCCNC(=O)c1ccc(Br)cc1F)C(=O)O)C(=O)O [compound 23, (S)-2-((((S)-5-(4-Bromo-2-fluorobenzamido)-1-carboxypentyl)carbamoyl)oxy)pentanedioic Acid]?
decrease in potency compared with the corresponding ureas 26 and 27 (PSMA): < 10 fold; Ki (PSMA; Ki): 0.11 nM

How did the Ki (PSMA; Ki) turn out when O=C(O)CC[C@H](NC(=O)N[C@@H](CCCCNC(=O)c1ccc(Br)cc1F)C(=O)O)C(=O)O [compound 26, (S)-2-(3-((S)-5-(4-Bromo-2-fluorobenzamido)-1-carboxypentyl)ureido)pentanedioic Acid] was run?
Its Ki is 0.036 nM and 0.04 nM.

With O=C(O)CC[C@H](NC(=O)O[C@@H](CCCCNC(=O)c1ccc(F)cc1)C(=O)O)C(=O)O [compound 12, (S)-2-(((((S)-1-Carboxy-5-(4-fluorobenzamido)pentyl)oxy)-carbonyl)amino)pentanedioic Acid] as the compound, how does the “reduction in binding affinity compared to 9” value (PSMA) read?
Its value is “more than 150 fold”.

O=C(O)CC[C@H](OC(=O)N[C@@H](CCCCNC(=O)c1ccc(F)cc1)C(=O)O)C(=O)O [compound 13, (S)-2-((((S)-1-Carboxy-5-(4-fluorobenzamido)pentyl)-carbamoyl)oxy)pentanedioic Acid] was tested. Which “reduction in binding affinity compared to 9” value (PSMA) did it give?
The value was 30 fold.

What about the Ki (PSMA; Ki) of the same compound?
Its Ki is 9.2 nM.

With O=C(O)CCC(OC(=O)NC(CCCCNC(=O)c1ccc(I)cc1[18F])C(=O)O)C(=O)O (centres unmarked) [[^18F]24, 4-iodo-2-[^18F]fluorobenzoyllysine OPA carbamate] as the compound, how does the “PIP:blood ratio” value ([1]; 0.5 h postinjection) read?
The value was 5.6.

And the “PIP:flu ratio” value ([1]; 0.5 h postinjection)?
Its value is 9.1.

What about the “PIP:kidney ratio” value ([1]; 0.5 h postinjection) of the same compound?
The value was 0.5.

And the “PIP:muscle ratio” value ([1]; 0.5 h postinjection)?
Its value is 47 and 46.6.

And the “biodistribution, PC-3 PIP tumor” value ([1]; 0.5 h postinjection)?
The value was 45 % ID/g and 44.7 ± 0.62 % ID/g.

And the “biodistribution, PC-3 flu tumor” value ([1]; 0.5 h postinjection)?
The value was 4.91 ± 1.10 % ID/g.

What about the “biodistribution, bladder” value ([1]; 0.5 h postinjection) of the same compound?
Its value is 3.89 ± 0.40 % ID/g.

And the “biodistribution, blood” value ([1]; 0.5 h postinjection)?
Its value is 7.94 ± 0.99 % ID/g.

And the “biodistribution, bone” value ([1]; 0.5 h postinjection)?
The value was 1.52 ± 0.19 % ID/g.

And the “biodistribution, fat” value ([1]; 0.5 h postinjection)?
The value was 1.65 ± 0.67 % ID/g.

And the “biodistribution, heart” value ([1]; 0.5 h postinjection)?
The value was 2.27 ± 0.32 % ID/g.

What about the “biodistribution, kidney” value ([1]; 0.5 h postinjection) of the same compound?
The value was 94.4 ± 8.22 % ID/g.

And the “biodistribution, large intestine” value ([1]; 0.5 h postinjection)?
The value was 1.83 ± 0.16 % ID/g.

And the “biodistribution, liver” value ([1]; 0.5 h postinjection)?
The value was 16.6 ± 1.61 % ID/g.

And the “biodistribution, lung” value ([1]; 0.5 h postinjection)?
Its value is 5.13 ± 0.29 % ID/g.

And the “biodistribution, muscle” value ([1]; 0.5 h postinjection)?
Its value is 0.96 ± 0.21 % ID/g.

And the “biodistribution, pancreas” value ([1]; 0.5 h postinjection)?
Its value is 1.78 ± 0.15 % ID/g.

What about the “biodistribution, small intestine” value ([1]; 0.5 h postinjection) of the same compound?
The value was 1.37 ± 0.06 % ID/g.

And the “biodistribution, spleen” value ([1]; 0.5 h postinjection)?
Its value is 14.6 ± 4.41 % ID/g.

And the “biodistribution, stomach” value ([1]; 0.5 h postinjection)?
Its value is 1.80 ± 0.08 % ID/g.

What about the “PIP:blood ratio” value ([1]; 1 h postinjection) of the same compound?
The value was 20 and 19.7.

What about the “PIP:flu ratio” value ([1]; 1 h postinjection) of the same compound?
The value was 25.4.

What about the “PIP:kidney ratio” value ([1]; 1 h postinjection) of the same compound?
Its value is 0.5.

And the “PIP:muscle ratio” value ([1]; 1 h postinjection)?
The value was 100 and 100.2.

What about the “biodistribution, PC-3 PIP tumor” value ([1]; 1 h postinjection) of the same compound?
The value was 57.1 ± 19.55 % ID/g.

And the “biodistribution, PC-3 flu tumor” value ([1]; 1 h postinjection)?
The value was 2.25 ± 1.62 % ID/g.

What about the “biodistribution, bladder” value ([1]; 1 h postinjection) of the same compound?
The value was 2.19 ± 0.22 % ID/g.

What about the “biodistribution, blood” value ([1]; 1 h postinjection) of the same compound?
The value was 2.90 ± 1.98 % ID/g.

And the “biodistribution, bone” value ([1]; 1 h postinjection)?
The value was 0.78 ± 0.14 % ID/g.

And the “biodistribution, fat” value ([1]; 1 h postinjection)?
Its value is 0.88 ± 0.68 % ID/g.

What about the “biodistribution, heart” value ([1]; 1 h postinjection) of the same compound?
Its value is 1.23 ± 0.22 % ID/g.

What about the “biodistribution, kidney” value ([1]; 1 h postinjection) of the same compound?
Its value is 122 ± 21.9 % ID/g.

And the “biodistribution, large intestine” value ([1]; 1 h postinjection)?
Its value is 0.78 ± 0.13 % ID/g.

And the “biodistribution, liver” value ([1]; 1 h postinjection)?
The value was 15.5 ± 2.00 % ID/g.

And the “biodistribution, lung” value ([1]; 1 h postinjection)?
Its value is 3.31 ± 0.41 % ID/g.

And the “biodistribution, muscle” value ([1]; 1 h postinjection)?
Its value is 0.57 ± 0.06 % ID/g.

What about the “biodistribution, pancreas” value ([1]; 1 h postinjection) of the same compound?
The value was 1.23 ± 0.29 % ID/g.

What about the “biodistribution, small intestine” value ([1]; 1 h postinjection) of the same compound?
The value was 1.83 ± 1.12 % ID/g.

And the “biodistribution, spleen” value ([1]; 1 h postinjection)?
The value was 7.81 ± 4.22 % ID/g.

What about the “biodistribution, stomach” value ([1]; 1 h postinjection) of the same compound?
Its value is 0.99 ± 0.17 % ID/g.

And the “PIP:blood ratio” value ([1]; 2 h postinjection)?
Its value is 66.

What about the “PIP:flu ratio” value ([1]; 2 h postinjection) of the same compound?
Its value is 71.1.

And the “PIP:kidney ratio” value ([1]; 2 h postinjection)?
Its value is 0.7.

What about the “PIP:muscle ratio” value ([1]; 2 h postinjection) of the same compound?
Its value is 250 and 250.5.

What about the “biodistribution, PC-3 PIP tumor” value ([1]; 2 h postinjection) of the same compound?
The value was 85.2 ± 5.44 % ID/g.

And the “biodistribution, PC-3 flu tumor” value ([1]; 2 h postinjection)?
Its value is 1.20 ± 0.31 % ID/g.

And the “biodistribution, bladder” value ([1]; 2 h postinjection)?
The value was 7.48 ± 0.68 % ID/g.

What about the “biodistribution, blood” value ([1]; 2 h postinjection) of the same compound?
Its value is 1.29 ± 0.87 % ID/g.

What about the “biodistribution, bone” value ([1]; 2 h postinjection) of the same compound?
The value was 0.36 ± 0.02 % ID/g.

And the “biodistribution, fat” value ([1]; 2 h postinjection)?
Its value is 1.12 ± 0.43 % ID/g.

What about the “biodistribution, heart” value ([1]; 2 h postinjection) of the same compound?
The value was 0.57 ± 0.09 % ID/g.

What about the “biodistribution, kidney” value ([1]; 2 h postinjection) of the same compound?
The value was 115 ± 13.2 % ID/g.

What about the “biodistribution, large intestine” value ([1]; 2 h postinjection) of the same compound?
The value was 0.55 ± 0.01 % ID/g.

What about the “biodistribution, liver” value ([1]; 2 h postinjection) of the same compound?
The value was 8.99 ± 0.55 % ID/g.

What about the “biodistribution, lung” value ([1]; 2 h postinjection) of the same compound?
Its value is 1.91 ± 0.29 % ID/g.

And the “biodistribution, muscle” value ([1]; 2 h postinjection)?
The value was 0.34 ± 0.07 % ID/g.

And the “biodistribution, pancreas” value ([1]; 2 h postinjection)?
The value was 0.92 ± 0.40 % ID/g.

What about the “biodistribution, small intestine” value ([1]; 2 h postinjection) of the same compound?
The value was 1.19 ± 0.61 % ID/g.

What about the “biodistribution, spleen” value ([1]; 2 h postinjection) of the same compound?
The value was 6.78 ± 1.25 % ID/g.

And the “biodistribution, stomach” value ([1]; 2 h postinjection)?
The value was 0.51 ± 0.07 % ID/g.

What about the “PIP:blood ratio” value ([1]; 4 h postinjection) of the same compound?
Its value is 156 and 155.8.

What about the “PIP:flu ratio” value ([1]; 4 h postinjection) of the same compound?
Its value is 231.1.

And the “PIP:kidney ratio” value ([1]; 4 h postinjection)?
The value was 1.3.

And the “PIP:muscle ratio” value ([1]; 4 h postinjection)?
Its value is 743.

And the “biodistribution, PC-3 PIP tumor” value ([1]; 4 h postinjection)?
The value was 97 % ID/g and 96.6 ± 18.7 % ID/g.

And the “biodistribution, PC-3 flu tumor” value ([1]; 4 h postinjection)?
The value was 0.42 ± 0.07 % ID/g.

What about the “biodistribution, bladder” value ([1]; 4 h postinjection) of the same compound?
The value was 2.03 ± 1.09 % ID/g.

And the “biodistribution, blood” value ([1]; 4 h postinjection)?
The value was 0.62 ± 0.10 % ID/g.

What about the “biodistribution, bone” value ([1]; 4 h postinjection) of the same compound?
Its value is 0.18 ± 0.04 % ID/g.

What about the “biodistribution, fat” value ([1]; 4 h postinjection) of the same compound?
The value was 0.58 ± 0.17 % ID/g.

And the “biodistribution, heart” value ([1]; 4 h postinjection)?
Its value is 0.24 ± 0.04 % ID/g.

What about the “biodistribution, kidney” value ([1]; 4 h postinjection) of the same compound?
The value was 74.4 ± 13.8 % ID/g.

And the “biodistribution, large intestine” value ([1]; 4 h postinjection)?
Its value is 0.96 ± 0.25 % ID/g.

And the “biodistribution, liver” value ([1]; 4 h postinjection)?
Its value is 2.77 ± 0.49 % ID/g.

What about the “biodistribution, lung” value ([1]; 4 h postinjection) of the same compound?
Its value is 0.94 ± 0.06 % ID/g.

What about the “biodistribution, muscle” value ([1]; 4 h postinjection) of the same compound?
The value was 0.13 ± 0.04 % ID/g.

What about the “biodistribution, pancreas” value ([1]; 4 h postinjection) of the same compound?
The value was 0.26 ± 0.06 % ID/g.

And the “biodistribution, small intestine” value ([1]; 4 h postinjection)?
Its value is 0.24 ± 0.09 % ID/g.

What about the “biodistribution, spleen” value ([1]; 4 h postinjection) of the same compound?
The value was 3.49 ± 0.86 % ID/g.

And the “biodistribution, stomach” value ([1]; 4 h postinjection)?
The value was 0.19 ± 0.03 % ID/g.

And the tumor/kidney ratio ([1]; at 2–4 h)?
Its tumor/kidney ratio is “approximately 1”.

What about the “PSMA+ PC3 PIP tumor uptake on small animal PET imaging” value ([2]; male SCID mice with PSMA+ PC3 PIP and PSMA– PC3 flu xenografts) of the same compound?
The value was “Intense and selective radiotracer uptake”.

And the “uptake in salivary glands on imaging” value ([2]; mouse, in vivo)?
Its value is “Neither [^18F]23 nor [^18F]24 demonstrated any uptake in salivary glands”.

With O=C(O)CC[C@H](NC(=O)N[C@@H](CCCCNC(=O)c1ccc(I)cc1F)C(=O)O)C(=O)O [compound 27, (S)-2-(3-((S)-5-(4-Iodo-2-fluorobenzamido)-1-carboxypentyl)ureido)pentanedioic Acid] as the compound, how does the Ki (PSMA; Ki) read?
The Ki was 0.023 nM and 0.02 nM.

Which “decrease in potency compared with the corresponding ureas 26 and 27” value (PSMA) does the source give for O=C(O)CC[C@H](OC(=O)N[C@@H](CCCCNC(=O)c1ccc(I)cc1F)C(=O)O)C(=O)O [compound 24] here?
Its value is less than 10 fold.

And the Ki (PSMA)?
The Ki was 0.21 nM.

From publication PMC4856055 (Journal of medicinal chemistry, 2015)
